Assay results gathered from unrelated publications.
Lines come from different studies, so protocols differ.
Read-out: enzyme activity
Action: inhibitor
PDGFRA: Platelet-derived growth factor receptor alpha (PDGFRA, Homo sapiens, UniProt P16234)
PDGFRA V561D: Platelet-derived growth factor receptor alpha (PDGFRA, Homo sapiens, UniProt P16234, V561D)

SMILES	target	assay	setting	inhibition [%]
CN1CC(Oc2cnc(C#N)cc2-c2ccn3nc(NC(=O)C4CC4)cc3c2)C1	PDGFRA		1 µM	4
COc1cc2ncnc(Nc3ccc(Oc4ccccc4)c(C)c3C)c2cc1OC	PDGFRA V561D		1 µM	7
CC/C(=N\NC(=O)NCc1cccc(O)c1)c1ccc(O)c(C)c1O	PDGFRA		0.1 µM	6.7
COc1cc(-c2cc(-c3ccc(N4CCNCC4)cc3)cnc2N)cc(OC)c1OC	Platelet-derived growth factor receptor alpha (PDGFRA, Homo sapiens, UniProt P16234, T674I)		0.1 µM	2
CS(=O)(=O)Nc1cccc(-c2csc(NC(=O)CSc3nc4nccnc4c(=O)n3CCc3ccccc3)n2)c1	PDGFRA		10 µM	5
CNC(=O)c1cc(Oc2ccc(NC(=O)Nc3ccc(Cl)c(C(F)(F)F)c3)cc2)ccn1	PDGFRA V561D		0.3 µM	99
CNCc1ccc(-c2cc(-c3nc(-c4ccc(S(=O)(=O)C(C)C)cc4)cnc3N)on2)cc1	PDGFRA		2 µM	9
COc1cc2ncnc(Nc3ccc(Oc4ccccc4)cc3C)c2cc1OC	PDGFRA V561D		1 µM	20
CNC(=O)c1cc2c(Oc3ccc(NC(=O)C4(C(=O)Nc5ccc(F)cc5)CC4)cc3)ccnc2cc1OC	PDGFRA	radiometric	1 µM	71
